# KCNQ1 block: blocks the human KCNQ1 potassium channel. P51787. CHO-K1 KCNQ1, FluxOR thallium flux fluorescence; hits give high values. B-score at 10 µM. 310,000 compounds, 1.3% hits;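 active = compounds whose thallium flux B-score, printed positive for inhibition, exceeds three library SD while starting fluorescence stays within three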;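 also: channel opened by potassium depolarization with thallium stimulus after 20 min compound exposure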
# KCNK9 block: human KCNK9 channel inhibition; B-score at 10 µM; AID 488922; 310,000 compounds, 1.2% hits; HEK293 KCNK9, FluxOR thallium flux fluorescence; hits give low values;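 active = ratio B-score over 3 SD below the library mean, with starting fluorescence within 5 SD of its mean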;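 also: negative B-score means less thallium flux so channel inhibition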
# Kir21 block: inhibitors of mouse Kir2.1 inward-rectifier potassium channel; P35561; HEK293-Kir2.1, FluxOR thallium flux fluorescence; hits give low values; B-score at 10 µM; 310,000 compounds, 0.85% hits; AID 1672;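 active = fluorescence ratio B-score at or below minus 3 SD of library scores, with starting-brightness B-score within 2 SD, cut at about -4.2 in these data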;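 also: channel flux triggered by added potassium and thallium sulfate stimulus; B-score of peak minus minimum fluorescence over baseline after thallium stimulus; more negative B-score means stronger Kir2.1 block with less thallium influx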
# KCNK3 inh: human KCNK3 channel inhibition, primary screen; B-score at 10 µM; CHO-KCNK3 thallium flux, FluxOR fluorescence; hits give low values; AID 602410; 340,000 compounds, 0.84% hits;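 active = B-score under library mean minus 4 SD, starting fluorescence ratio at most library mean plus 5 SD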;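 also: more negative B-score means stronger inhibition of thallium flux through KCNK3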
# hERG protect: compounds protecting human hERG from proarrhythmic drug block; Q12809; CHO-hERG, FluxOR thallium flux, dofetilide IC70 present; activation (rescue from dofetilide block), less the hit threshold, % at 10 µM; 310,000 compounds, 0.51% hits;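 active = activation above the mean of controls blocked by dofetilide plus 5 SD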;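 also: thallium influx through hERG after potassium depolarization seen as dye fluorescence rise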
# KCNQ1 act: potentiates or activates the human KCNQ1 potassium channel; P51787; CHO-K1 KCNQ1, thallium flux FluxOR fluorescence; hits give high values; B-score at 10 µM; 310,000 compounds, 0.35% hits; AID 2648;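 active = fluorescence ratio B-score, a plate-corrected score, at least three library SD, with initial intensity B-score within 5 SD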
#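 Doses: Single concentration per compound, DMSO matched to controls | Test system: KCNQ1-transfected CHO-K1 cells | Timing: 90 min dye loading and 20 min compound exposure, both at room temperature | Measured by: Kinetic FluxOR thallium fluorescence, 10-s 1-Hz baseline, 110-s post-stimulus read | Medium: Assay buffer with matched DMSO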
# KCNQ1 inh valid: human KCNQ1 channel inhibition, validation assay; shares compounds with KCNQ1 block; KCNQ1 cell line, FluxOR thallium flux fluorescence; inhibition, % at 10 µM; 1,600 compounds, 93% hits;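 active = primary screen active, with duplicate mean exceeding buffer control mean plus 3 SD of buffer wells, cut at about 28% in these data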
# CHO Tl flux: activity in parental CHO cells lacking KCNQ1; shares compounds with KCNQ1 block; parental CHO-K1, FluxOR thallium flux fluorescence ratio; hits give low values; zero means no signal rise above baseline; fluorescence ratio (Tl flux) at 10 µM; 1,600 compounds, 21% hits;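 active = mean of duplicate thallium-flux fluorescence ratios in parental host cells more than 5 SD below the buffer control mean, cut at about 0.38 in these data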;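 also: ratio is peak minus minimum fluorescence divided by baseline fluorescence; actives read low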
# KCNQ1 APC inh: human KCNQ1 inhibition validated by electrophysiology; shares compounds with KCNQ1 block; KCNQ1-CHO cells, automated patch clamp current; calls only at 10 µM; 490 compounds, 20% hits;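 active = KCNQ1 current drop exceeding 3 SD of negative control wells, seen in both duplicate runs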;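 also: steady state current during a 2 s step from -80 to +40 mV; negative values mean current inhibition and positive values mean potentiation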
# KCNQ2 spec: KCNQ1 inhibitor that also blocks rat KCNQ2 channel; inhibition, % at 10 µM; 1,600 compounds, 71% hits; KCNQ2 cells, FluxOR thallium flux fluorescence; AID 651746; shares compounds with KCNQ1 block;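 active = mean percent inhibition of the KCNQ2 thallium signal more than 5 SD above the buffer-only control wells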;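 also: KCNQ2 expressed in CHO cells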
# Target sequence (O88943 whole entry, looked up): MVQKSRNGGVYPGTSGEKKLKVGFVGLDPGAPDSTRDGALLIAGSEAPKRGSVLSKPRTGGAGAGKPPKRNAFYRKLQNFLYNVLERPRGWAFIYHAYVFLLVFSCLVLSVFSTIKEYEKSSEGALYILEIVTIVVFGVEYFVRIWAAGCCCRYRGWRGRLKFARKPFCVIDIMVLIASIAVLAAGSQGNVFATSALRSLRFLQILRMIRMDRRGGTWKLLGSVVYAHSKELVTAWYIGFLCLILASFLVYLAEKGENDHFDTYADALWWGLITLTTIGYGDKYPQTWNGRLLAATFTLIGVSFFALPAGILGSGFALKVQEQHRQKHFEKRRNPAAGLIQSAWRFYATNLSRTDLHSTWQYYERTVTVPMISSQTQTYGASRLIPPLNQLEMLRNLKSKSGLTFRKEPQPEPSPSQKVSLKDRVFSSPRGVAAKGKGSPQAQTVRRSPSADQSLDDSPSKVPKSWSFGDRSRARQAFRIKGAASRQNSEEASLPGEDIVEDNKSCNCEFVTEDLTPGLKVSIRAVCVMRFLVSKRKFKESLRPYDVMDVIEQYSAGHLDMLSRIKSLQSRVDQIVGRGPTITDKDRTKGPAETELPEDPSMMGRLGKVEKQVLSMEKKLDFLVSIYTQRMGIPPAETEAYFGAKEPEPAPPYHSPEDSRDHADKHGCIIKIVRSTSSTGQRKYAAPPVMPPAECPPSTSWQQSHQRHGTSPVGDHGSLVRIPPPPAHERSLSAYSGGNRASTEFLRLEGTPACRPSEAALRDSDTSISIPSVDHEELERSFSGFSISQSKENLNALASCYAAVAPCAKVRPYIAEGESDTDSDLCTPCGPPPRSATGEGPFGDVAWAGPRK
# KCNQ1 KCNE1 spec: selectivity of KCNQ1 inhibitors: inhibition of human KCNQ1/KCNE1 channel. shares compounds with KCNQ1 block. KCNQ1/KCNE1 cells, FluxOR thallium flux fluorescence. inhibition, % at 10 µM. 1,600 compounds, 77% hits;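 active = mean percent inhibition of duplicate wells above the buffer-only control mean plus 3 SD of those controls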
# Hits are given with their value; – = inactive; · = not tested or not shown; + = active, no number. Sampled rows, rich in hits. Any-hit rate of the full collection: about 3.7%.
SMILES,KCNQ1 block,KCNK9 block,Kir21 block,KCNK3 inh,hERG protect,KCNQ1 act,KCNQ1 inh valid,CHO Tl flux,KCNQ2 spec,KCNQ1 KCNE1 spec,others
O=C(O)c1ccccc1NC(=O)c1cc(-c2ccccc2)nc2ccccc12,7,–,–,–,–,–,70,–,82%,120%,
COc1ccc(-c2cc(C(=O)N3CCN(c4cccc(C)c4C)CC3)c3ccccc3n2)cc1OC,8,–,–,–,–,–,60,–,108%,96%,
CCn1c(=NC(=O)C2COc3ccccc3O2)sc2c(C)ccc(OC)c21 (stereo not drawn),7,-8,–,–,–,–,85,–,110%,121%,
CC(C)N(C(=O)CSc1nnc(C2CC2)n1C1CC1)c1ccccc1,·,·,·,–,·,·,·,·,·,·,
O=C(Nc1ccncc1)Nc1cccc(Cl)c1,7,–,–,–,–,–,52,–,–,46%,
COc1ccc(Nc2cc(C)nc3ccccc23)cc1,–,–,–,–,–,–,·,·,·,·,
O=S(=O)(c1cc(Cl)ccc1Cl)N1CCCCC1,–,–,–,–,–,–,·,·,·,·,
Cc1sc(NC(=O)CCl)c(C(=O)c2ccccc2)c1C,–,–,–,–,–,–,·,·,·,·,
S=C(NCCSCc1ccccc1Cl)Nc1ccccc1,10,–,–,–,–,–,106.5,–,87.3%,58.0%,KCNQ1 APC inh=–
Cc1nc(SCC(=O)NNC(=O)c2ccc(F)cc2)c2ccccc2n1,·,·,·,–,·,·,·,·,·,·,
COC(=O)CCc1c[nH]c2ccc([N+](=O)[O-])cc12,·,·,·,–,·,·,·,·,·,·,
CC1CCN(c2nnc(-c3ccccc3)c3ccccc23)CC1,6,–,–,–,–,–,92,–,90%,143%,KCNQ1 APC inh=–
CCc1noc(C)c1C(=O)N1CCCSC1=Nc1ccccc1Cl,7,–,–,–,–,–,80,–,66%,110%,
CC(C)(C)c1ccc(C2=CSC3=NCCN23)cc1,7,–,–,–,–,–,43,–,–,46%,
CCn1c(CC(=O)Nc2ccccc2F)nnc1SCC(=O)NC1CCCC1,–,–,–,–,–,–,·,·,·,·,
CCN(CC)c1ccc(O)c(C=Nc2ccc(C)c(C)c2)c1,11,–,–,–,–,–,150,–,110%,166%,KCNQ1 APC inh=–
CCCCn1c(=O)c(C(=O)N/N=C/c2ccc(F)cc2)c(O)c2ccccc21,–,–,–,·,–,–,·,·,·,·,
COC1OC2COC(c3ccccc3)OC2C(OC(C)=O)C1OC(C)=O (stereo not drawn),·,·,·,–,·,·,·,·,·,·,
Cc1ccc(-c2nnc(N3CCC(C)CC3)c3ccccc23)cc1C,12,–,–,–,–,–,164,0.31,114%,+,
O=C(Nc1ccon1)Nc1cc(Cl)ccc1Cl,–,–,–,–,–,–,·,·,·,·,
O=C(Nc1cccc(Cl)c1)N(CCCN1CCOCC1)Cc1ccccc1F,11,–,–,–,–,–,78,–,106%,71%,
CN(C)CC1CCCCC1OC(=O)c1ccc(Cl)cc1 (stereo not drawn),–,–,–,–,–,–,·,·,·,·,
CSc1nc(N(C)CCO)c2sc3nc(-c4ccco4)c4c(c3c2n1)CCC4,–,–,–,–,–,–,·,·,·,·,
Cc1cc(S(=O)(=O)N2CCN(c3ccccc3C)CC2)ccc1F,11,–,–,-9.8,–,–,168,0.35,–,–,

# From PubChem BioAssay
